Measurements published in ChEMBL document CHEMBL4715736, “Identification of anticancer agents based on the thieno[2,3-b]pyridine and 1H-pyrazole molecular scaffolds” (2016).

System: MCF7
Experiment: Growth inhibition of human MCF7 cells assessed as cell growth at 0.01 uM incubated for 48 hrs by sulforhodamine B assay relative to control
Type: functional
Details: read-out: Activity

Row | SMILES | growth at 0.01 µM
1 | CN1CCc2nc3sc(C(N)=O)c(N)c3c(-c3cccs3)c2C1 | 98%

System: SK-MEL-28
Experiment: Growth inhibition of human SK-MEL-28 cells assessed as cell growth at 1 uM incubated for 48 hrs by sulforhodamine B assay relative to control
Type: functional
Details: read-out: Activity

Row | SMILES | growth at 1 µM
2 | CN1CCc2nc3sc(C(N)=O)c(N)c3c(-c3cccs3)c2C1 | 95%

System: RXF 393
Experiment: Growth inhibition of human RXF 393 cells assessed as cell growth at 100 uM incubated for 48 hrs by sulforhodamine B assay relative to control
Type: functional
Details: read-out: Activity

Row | SMILES | growth at 100 µM
3 | CN1CCc2nc3sc(C(N)=O)c(N)c3c(-c3cccs3)c2C1 | -46%

System: HCT-15
Experiment: Growth inhibition of human HCT-15 cells assessed as cell growth at 0.01 uM incubated for 48 hrs by sulforhodamine B assay relative to control
Type: functional
Details: read-out: Activity

Row | SMILES | growth at 0.01 µM
4 | CN1CCc2nc3sc(C(N)=O)c(N)c3c(-c3cccs3)c2C1 | 103%

System: COLO 205
Experiment: Growth inhibition of human COLO 205 cells assessed as cell growth at 0.1 uM incubated for 48 hrs by sulforhodamine B assay relative to control
Type: functional
Details: read-out: Activity
Summary of the method: (§1)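 NCI Developmental Therapeutics Program NCI60 panel. Compounds that were active in the 10 µM one-dose screen went on to dose–response testing. Growth at each concentration is expressed relative to untreated control (100%). GI50 (concentration giving 50% of maximal inhibition of proliferation) and TGI (concentration giving total growth inhibition) were derived from the curves.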

Row | SMILES | growth at 0.1 µM
5 | CN1CCc2nc3sc(C(N)=O)c(N)c3c(-c3cccs3)c2C1 | 103%

System: OVCAR-4
Experiment: Growth inhibition of human OVCAR-4 cells assessed as cell growth at 0.1 uM incubated for 48 hrs by sulforhodamine B assay relative to control
Type: functional
Details: read-out: Activity

Row | SMILES | growth at 0.1 µM
6 | CN1CCc2nc3sc(C(N)=O)c(N)c3c(-c3cccs3)c2C1 | 107%

System: Malme-3M
Experiment: Growth inhibition of human Malme-3M cells assessed as cell growth at 1 uM incubated for 48 hrs by sulforhodamine B assay relative to control
Type: functional
Details: read-out: Activity

Row | SMILES | growth at 1 µM
7 | CN1CCc2nc3sc(C(N)=O)c(N)c3c(-c3cccs3)c2C1 | 131%

System: U-251
Experiment: Growth inhibition of human U-251 cells assessed as cell growth at 0.01 uM incubated for 48 hrs by sulforhodamine B assay relative to control
Type: functional
Details: read-out: Activity

Row | SMILES | growth at 0.01 µM
8 | CN1CCc2nc3sc(C(N)=O)c(N)c3c(-c3cccs3)c2C1 | 99%

System: BT-549
Experiment: Growth inhibition of human BT-549 cells incubated for 48 hrs by sulforhodamine B assay
Type: functional
Details: not given
Summary of the method: as §1

Row | SMILES | GI50 | TGI
9 | CN1CCc2nc3sc(C(N)=O)c(N)c3c(-c3cccs3)c2C1 | 3.26 µM | 35.5 µM

Same assay, conditions: read-out: LC50 (the source's name)

Row | SMILES | CC50
10 | CN1CCc2nc3sc(C(N)=O)c(N)c3c(-c3cccs3)c2C1 | > 100 µM

System: HT-29
Experiment: Growth inhibition of human HT-29 cells assessed as cell growth at 0.1 uM incubated for 48 hrs by sulforhodamine B assay relative to control
Type: functional
Details: read-out: Activity

Row | SMILES | growth at 0.1 µM
11 | CN1CCc2nc3sc(C(N)=O)c(N)c3c(-c3cccs3)c2C1 | 104%

System: IGROV-1
Experiment: Growth inhibition of human IGROV-1 cells assessed as cell growth at 0.01 uM incubated for 48 hrs by sulforhodamine B assay relative to control
Type: functional
Details: read-out: Activity

Row | SMILES | growth at 0.01 µM
12 | CN1CCc2nc3sc(C(N)=O)c(N)c3c(-c3cccs3)c2C1 | 111%

System: HCT-15
Experiment: Growth inhibition of human HCT-15 cells assessed as cell growth at 100 uM incubated for 48 hrs by sulforhodamine B assay relative to control
Type: functional
Details: read-out: Activity

Row | SMILES | growth at 100 µM
13 | CN1CCc2nc3sc(C(N)=O)c(N)c3c(-c3cccs3)c2C1 | 6%

System: MOLT-4
Experiment: Growth inhibition of human MOLT-4 cells assessed as cell growth at 0.1 uM incubated for 48 hrs by sulforhodamine B assay relative to control
Type: functional
Details: read-out: Activity

Row | SMILES | growth at 0.1 µM
14 | CN1CCc2nc3sc(C(N)=O)c(N)c3c(-c3cccs3)c2C1 | 91%

System: SNB-75
Experiment: Growth inhibition of human SNB-75 cells assessed as cell growth at 1 uM incubated for 48 hrs by sulforhodamine B assay relative to control
Type: functional
Details: read-out: Activity

Row | SMILES | growth at 1 µM
15 | CN1CCc2nc3sc(C(N)=O)c(N)c3c(-c3cccs3)c2C1 | 99%

System: NCI-H322M
Experiment: Growth inhibition of human NCI-H322M cells assessed as cell growth at 0.1 uM incubated for 48 hrs by sulforhodamine B assay relative to control
Type: functional
Details: read-out: Activity

Row | SMILES | growth at 0.1 µM
16 | CN1CCc2nc3sc(C(N)=O)c(N)c3c(-c3cccs3)c2C1 | 102%

System: OVCAR-8
Experiment: Growth inhibition of human OVCAR-8 cells assessed as cell growth at 100 uM incubated for 48 hrs by sulforhodamine B assay relative to control
Type: functional
Details: read-out: Activity

Row | SMILES | growth at 100 µM
17 | CN1CCc2nc3sc(C(N)=O)c(N)c3c(-c3cccs3)c2C1 | 5%

System: NCI/ADR-RES
Experiment: Growth inhibition of human NCI/ADR-RES cells assessed as cell growth at 0.01 uM incubated for 48 hrs by sulforhodamine B assay relative to control
Type: functional
Details: read-out: Activity

Row | SMILES | growth at 0.01 µM
18 | CN1CCc2nc3sc(C(N)=O)c(N)c3c(-c3cccs3)c2C1 | 100%

System: KM12
Experiment: Growth inhibition of human KM12 cells assessed as cell growth at 100 uM incubated for 48 hrs by sulforhodamine B assay relative to control
Type: functional
Details: read-out: Activity

Row | SMILES | growth at 100 µM
19 | CN1CCc2nc3sc(C(N)=O)c(N)c3c(-c3cccs3)c2C1 | 2%

System: KM12
Experiment: Growth inhibition of human KM12 cells assessed as cell growth at 0.01 uM incubated for 48 hrs by sulforhodamine B assay relative to control
Type: functional
Details: read-out: Activity

Row | SMILES | growth at 0.01 µM
20 | CN1CCc2nc3sc(C(N)=O)c(N)c3c(-c3cccs3)c2C1 | 103%

System: UACC-62
Experiment: Growth inhibition of human UACC-62 cells assessed as cell growth at 0.01 uM incubated for 48 hrs by sulforhodamine B assay relative to control
Type: functional
Details: read-out: Activity

Row | SMILES | growth at 0.01 µM
21 | CN1CCc2nc3sc(C(N)=O)c(N)c3c(-c3cccs3)c2C1 | 99%

System: OVCAR-8
Experiment: Growth inhibition of human OVCAR-8 cells assessed as cell growth at 0.01 uM incubated for 48 hrs by sulforhodamine B assay relative to control
Type: functional
Details: read-out: Activity

Row | SMILES | growth at 0.01 µM
22 | CN1CCc2nc3sc(C(N)=O)c(N)c3c(-c3cccs3)c2C1 | 106%

System: 786-0
Experiment: Growth inhibition of human 786-0 cells incubated for 48 hrs by sulforhodamine B assay
Type: functional
Details: not given
Summary of the method: as §1

Row | SMILES | GI50 | TGI
23 | CN1CCc2nc3sc(C(N)=O)c(N)c3c(-c3cccs3)c2C1 | 4.41 µM | > 100 µM

Same assay, conditions: read-out: LC50 (the source's name)

Row | SMILES | CC50
24 | CN1CCc2nc3sc(C(N)=O)c(N)c3c(-c3cccs3)c2C1 | > 100 µM

System: NCI-H226
Experiment: Growth inhibition of human NCI-H226 cells assessed as cell growth at 100 uM incubated for 48 hrs by sulforhodamine B assay relative to control
Type: functional
Details: read-out: Activity

Row | SMILES | growth at 100 µM
25 | CN1CCc2nc3sc(C(N)=O)c(N)c3c(-c3cccs3)c2C1 | 14%

System: SW-620
Experiment: Growth inhibition of human SW-620 cells assessed as cell growth at 1 uM incubated for 48 hrs by sulforhodamine B assay relative to control
Type: functional
Details: read-out: Activity

Row | SMILES | growth at 1 µM
26 | CN1CCc2nc3sc(C(N)=O)c(N)c3c(-c3cccs3)c2C1 | 116%

System: SN12C
Experiment: Growth inhibition of human SN12C cells assessed as cell growth at 0.01 uM incubated for 48 hrs by sulforhodamine B assay relative to control
Type: functional
Details: read-out: Activity

Row | SMILES | growth at 0.01 µM
27 | CN1CCc2nc3sc(C(N)=O)c(N)c3c(-c3cccs3)c2C1 | 98%

System: HCC 2998
Experiment: Growth inhibition of human HCC 2998 cells assessed as cell growth at 0.01 uM incubated for 48 hrs by sulforhodamine B assay relative to control
Type: functional
Details: read-out: Activity
Summary of the method: as §1

Row | SMILES | growth at 0.01 µM
28 | CN1CCc2nc3sc(C(N)=O)c(N)c3c(-c3cccs3)c2C1 | 94%

System: T47D
Experiment: Growth inhibition of human T47D cells assessed as cell growth at 100 uM incubated for 48 hrs by sulforhodamine B assay relative to control
Type: functional
Details: read-out: Activity

Row | SMILES | growth at 100 µM
29 | CN1CCc2nc3sc(C(N)=O)c(N)c3c(-c3cccs3)c2C1 | 2%

System: CCRF-CEM
Experiment: Growth inhibition of human CCRF-CEM cells assessed as cell growth at 1 uM incubated for 48 hrs by sulforhodamine B assay relative to control
Type: functional
Details: read-out: Activity
Summary of the method: as §1

Row | SMILES | growth at 1 µM
30 | CN1CCc2nc3sc(C(N)=O)c(N)c3c(-c3cccs3)c2C1 | 104%

System: SF-539
Experiment: Growth inhibition of human SF-539 cells assessed as cell growth at 0.01 uM incubated for 48 hrs by sulforhodamine B assay relative to control
Type: functional
Details: read-out: Activity

Row | SMILES | growth at 0.01 µM
31 | CN1CCc2nc3sc(C(N)=O)c(N)c3c(-c3cccs3)c2C1 | 102%

System: DU-145
Experiment: Growth inhibition of human DU-145 cells assessed as cell growth at 100 uM incubated for 48 hrs by sulforhodamine B assay relative to control
Type: functional
Details: read-out: Activity
Summary of the method: as §1

Row | SMILES | growth at 100 µM
32 | CN1CCc2nc3sc(C(N)=O)c(N)c3c(-c3cccs3)c2C1 | -1%

System: OVCAR-3
Experiment: Growth inhibition of human OVCAR-3 cells incubated for 48 hrs by sulforhodamine B assay
Type: functional
Details: not given
Summary of the method: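 NCI DTP 60-line human tumour panel. Dose-response curves were run only for ligands active in the initial 10 µM screen. GI50 (concentration giving 50% of maximal inhibition of proliferation) and TGI (concentration giving total growth inhibition) were derived from these curves.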

Row | SMILES | GI50 | TGI
33 | CN1CCc2nc3sc(C(N)=O)c(N)c3c(-c3cccs3)c2C1 | 2.16 µM | 6.23 µM

Same assay, conditions: read-out: LC50 (the source's name)

Row | SMILES | CC50
34 | CN1CCc2nc3sc(C(N)=O)c(N)c3c(-c3cccs3)c2C1 | > 100 µM

System: PC-3
Experiment: Growth inhibition of human PC-3 cells assessed as cell growth at 0.01 uM incubated for 48 hrs by sulforhodamine B assay relative to control
Type: functional
Details: read-out: Activity

Row | SMILES | growth at 0.01 µM
35 | CN1CCc2nc3sc(C(N)=O)c(N)c3c(-c3cccs3)c2C1 | 105%

System: KM12
Experiment: Growth inhibition of human KM12 cells assessed as cell growth at 0.1 uM incubated for 48 hrs by sulforhodamine B assay relative to control
Type: functional
Details: read-out: Activity

Row | SMILES | growth at 0.1 µM
36 | CN1CCc2nc3sc(C(N)=O)c(N)c3c(-c3cccs3)c2C1 | 105%

System: SK-MEL-5
Experiment: Growth inhibition of human SK-MEL-5 cells assessed as cell growth at 1 uM incubated for 48 hrs by sulforhodamine B assay relative to control
Type: functional
Details: read-out: Activity

Row | SMILES | growth at 1 µM
37 | CN1CCc2nc3sc(C(N)=O)c(N)c3c(-c3cccs3)c2C1 | 64%

System: DU-145
Experiment: Growth inhibition of human DU-145 cells assessed as cell growth at 1 uM incubated for 48 hrs by sulforhodamine B assay relative to control
Type: functional
Details: read-out: Activity
Summary of the method: as §1

Row | SMILES | growth at 1 µM
38 | CN1CCc2nc3sc(C(N)=O)c(N)c3c(-c3cccs3)c2C1 | 108%

System: SW-620
Experiment: Growth inhibition of human SW-620 cells assessed as cell growth at 100 uM incubated for 48 hrs by sulforhodamine B assay relative to control
Type: functional
Details: read-out: Activity

Row | SMILES | growth at 100 µM
39 | CN1CCc2nc3sc(C(N)=O)c(N)c3c(-c3cccs3)c2C1 | 3%
